Source: ChEMBL document CHEMBL4038332, “Substituted N-Phenyl-5-(2-(phenylamino)thiazol-4-yl)isoxazole-3-carboxamides Are Valuable Antitubercular Candidates that Evade Innate Efflux Machinery” (J Med Chem, 2017)
≈ marks a conversion by molar mass, not a printed value.

Tests used:
[1] = tested on: Mycobacterium tuberculosis; assay: Antimycobacterial activity against wild type Mycobacterium tuberculosis H37Rv incubated for 14 days by broth microdilution assay; format: functional; conditions: 336 h
[2] = Half life in human liver microsomes at 1 uM by HPLC-MS/MS analysis; format: ADME, microsome
Outline: (§1)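 Compound at 1 µM incubated 60 min at 37 °C with pooled HLM (1 mg protein/mL) and an NADPH-regenerating system in 100 mM PBS pH 7.4, after 5 min preheating. Sampled at 0, 15, 30, 60 min, quenched with two volumes of acetonitrile, centrifuged, and supernatant analysed by HPLC-MS/MS. CLint = (0.693/t1/2) × (mL incubation/mg microsomes) × 45 mg/g liver × 20 g liver/kg.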

[3] = Intrinsic clearance in human liver microsomes at 1 uM by HPLC-MS/MS analysis; format: ADME, microsome; conditions: read-out: CLH; outline: as §1
Escherichia coli = assay: Antibacterial activity against Escherichia coli ATCC 25922 after 24 hrs by spectrophotometric analysis; format: functional; conditions: ATCC 25922, 24 h
Outline: (§2)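 Log-phase culture in Mueller Hinton broth at 37 °C with shaking for 3-4 h, pelleted, adjusted at 600 nm in 10 mM phosphate buffer pH 7. Final inoculum approx. 5 × 10^5 CFU/mL. Twofold serial dilutions, final 100 to 0.2 µg/mL. Aerobic incubation 24 h at 37 °C. MIC is the lowest concentration with no visible growth, also read by resazurin (no blue-to-pink change).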

Enterococcus faecium = assay: Antibacterial activity against Enterococcus faecium ATCC 35667 after 24 hrs by spectrophotometric analysis; format: functional; conditions: ATCC 35667, 24 h; outline: as §2
Pseudomonas aeruginosa = assay: Antibacterial activity against Pseudomonas aeruginosa ATCC 27853 after 24 hrs by spectrophotometric analysis; format: functional; conditions: ATCC 27853, 24 h; outline: as §2
[4] = tested on: Mycobacterium tuberculosis; assay: Antimycobacterial activity against nonreplicating Mycobacterium tuberculosis H37Rv ATCC 27924 incubated for 5 days under hypoxic condition followed by 2 days incubation under normal atmosphere by MTT dye based broth microdilution assay; format: functional
Outline: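 Mtb H37Rv ATCC27924 adapted to hypoxia: grown in 8 mL MB7H9, tubes tightly capped and sealed, standing at 37 °C for 8 weeks; methylene blue (final 1.5 µg/mL) monitored O2 depletion. Cells exposed to varying compound concentrations 5 days at 37 °C in anaerobic jar (indicator strip), then 2 days normal atmosphere recovery; MTT to final 2.5%, overnight at room temperature; MIC = lowest concentration with no colour change; triplicate.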

[5] = Cytotoxicity against human MDM cells assessed as reduction in cell viability after 3 days by AlamarBlue assay; format: cell-based; conditions: 72 h
Outline: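 Macrophages came from healthy donors' PBMC (Ficoll gradient), differentiated 7 days in RPMI-1640/10% FCS with 20 ng/mL M-CSF at 37 °C, 5% CO2. 5 × 10^4 cells/well exposed to compounds for 3 days. Viability by AlamarBlue fluorescence (ex 540/35, em 590/20). IC50 taken as the highest concentration leaving 50% of cells viable relative to control.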

Candida albicans = assay: Antifungal activity against Candida albicans ATCC 11006 after 48 hrs by spectrophotometric analysis; format: functional; conditions: ATCC 11006, 48 h
Outline: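 Broth microdilution in RPMI per CLSI M27-A3. Inoculum adjusted to 0.5 McFarland in phosphate buffer, diluted to about 10^3 CFU/mL final and used within 30 min. Compounds at final 100 to 0.2 µg/mL (twofold). Aerobic incubation 48 h at 37 °C. MIC is the lowest concentration without visible growth, also checked by resazurin colour change.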

[6] = tested on: Mycobacterium tuberculosis H37Rv; assay: Inhibition of efflux pump in wild type Mycobacterium tuberculosis H37Rv assessed as increase in accumulation of ethidium bromide by measuring relative final fluorescence index at 2.6 uM measured every second for 60 mins in absence of glucose by real time fluorimetric method
Staphylococcus aureus = assay: Antibacterial activity against Staphylococcus aureus ATCC 25923 after 24 hrs by spectrophotometric analysis; format: functional; conditions: ATCC 25923, 24 h; outline: as §2
[7] = tested on: Mycobacterium tuberculosis; assay: Antimycobacterial activity against wild type Mycobacterium tuberculosis H37Rv incubated for 14 days in presence of Thioridazine by broth microdilution assay; format: functional; conditions: 336 h
[8] = tested on: Mycobacterium tuberculosis; assay: Antimycobacterial activity against wild type Mycobacterium tuberculosis H37Rv incubated for 14 days in presence of Verapamil by broth microdilution assay; format: functional; conditions: 336 h
[9] = Selectivity index, ratio of IC50 for human MDM cells to MIC90 for Mycobacterium tuberculosis H37Rv; format: toxicity; conditions: read-out: Selectivity Index

Row | Compound | MIC90 [1] | further results
1 | Cc1ccc(Nc2nc(-c3cc(C(=O)N4CCCCC4)no3)cs2)cc1 | 16 to 32 µg/mL | 
2 | CCOC(=O)c1cc(-c2csc(Nc3ccc(C)cc3)n2)on1 | 1.5 to 3 µM | half-life at 1 µM [2]: < 1 min; CLint scaled at 1 µM [3]: > 400 mL/min/kg
3 | COc1ccc(-c2csc(Nc3ccc(C)cc3)n2)cc1 | 3.8 µg/mL | 
4 | CCN(CC)C(=O)c1cc(-c2csc(Nc3cc(Cl)cc(Cl)c3)n2)n(C)n1 | > 64 µg/mL | 
5 | COc1ccc(-c2cc(-c3csc(Nc4ccc(C)cc4)n3)on2)cc1 | 4 to 8 µg/mL | 
6 | CC(=O)c1nc(Nc2cc(Cl)cc(Cl)c2)sc1C | > 64 µg/mL | 
7 | Cc1sc(Nc2cc(Cl)cc(Cl)c2)nc1-c1csc(Nc2cc(Cl)cc(Cl)c2)n1 | > 64 µg/mL | 
8 | O=C(O)c1cc(-c2csc(Nc3cc(Cl)cc(Cl)c3)n2)on1 | > 64 µg/mL | 
9 | CCOC(=O)c1cc(-c2csc(Nc3ccc(C)cc3)n2)n(C)n1 | 16 to 32 µg/mL | 
10 | Cc1ccc(Nc2nc(-c3cc(-c4nccs4)no3)cs2)cc1 | > 64 µg/mL | 
11 | Cc1ccc(Nc2nc(-c3nc(Nc4ccc(C)cc4)sc3C)cs2)cc1 | 4 to 8 µg/mL | 
12 | CC(=O)c1nc(Nc2ccc(C)cc2)sc1C | > 64 µg/mL | 
13 | CCOC(=O)c1cc(-c2csc(Nc3cc(Cl)cc(Cl)c3)n2)n(C)n1 | > 64 µg/mL | 
14 | CCOC(=O)c1cc(-c2csc(Nc3cc(Cl)cc(Cl)c3)n2)on1 | 4 to 8 µg/mL | half-life at 1 µM [2]: 3.3 min; CLint scaled at 1 µM [3]: 189 mL/min/kg
15 | CCN(CC)C(=O)c1cc(-c2csc(Nc3ccc(C)cc3)n2)on1 | 16 to 32 µg/mL | 
16 | Cc1ccc(Nc2nc(-c3cc(C(N)=O)no3)cs2)cc1 | > 64 µg/mL | 
17 | Cc1ccc(Nc2nc(-c3cc(C(=O)NC45CC6CC(CC(C6)C4)C5)no3)cs2)cc1 | > 64 µg/mL | 
18 | O=C(NC12CC3CC(CC(C3)C1)C2)c1cc(-c2csc(Nc3cc(Cl)cc(Cl)c3)n2)on1 | > 64 µg/mL | 

Row | Compound | MIC90 [1] | further results
19 | NNC(=O)c1ccncc1 [ISONIAZID] | 0.22 to 0.44 µM | 
20 | c1cc(Nc2nc(-c3ccncc3)cs2)ccn1 | > 64 µg/mL | 
21 | Cc1ccc(Nc2nc(-c3cc(C(=O)Nc4ccccc4)no3)cs2)cc1 | 0.33 to 0.66 µM | MIC90 (Escherichia coli): 100 µg/mL (≈ 266 µM); MIC90 (Enterococcus faecium): 100 µg/mL (≈ 266 µM); MIC90 (Pseudomonas aeruginosa): 100 µg/mL (≈ 266 µM); MIC90 [4]: 1 µg/mL (≈ 2.66 µM); half-life at 1 µM [2]: 35.1 min; IC50 [5]: 186 µM; MIC90 (Candida albicans): > 100 µg/mL; Activity index [6]: 0.22; MIC90 (Staphylococcus aureus): > 100 µg/mL; CLint scaled at 1 µM [3]: 17.8 mL/min/kg; MIC90 [7]: 2 µg/mL; MIC90 [8]: 2 µg/mL; selectivity ratio [9]: > 500
22 | CCN(CC)C(=O)c1cc(-c2csc(Nc3ccc(C)cc3)n2)n(C)n1 | > 64 µg/mL | 
23 | Cc1ccc(Nc2nc(-c3cc(C(=O)O)no3)cs2)cc1 | > 64 µg/mL | half-life at 1 µM [2]: 14.3 min; CLint scaled at 1 µM [3]: 43.7 mL/min/kg
24 | Cc1ccc(Nc2nc(-c3cc(C(=O)O)nn3C)cs2)cc1 | > 64 µg/mL | 
25 | Clc1cc(Cl)cc(Nc2nc(-c3c[nH]nn3)cs2)c1 | > 64 µg/mL | 
26 | Cc1ccc(Nc2nc(-c3ccncc3)cs2)cc1 | > 64 µg/mL | 
27 | Clc1cc(Cl)cc(Nc2nc(-c3ccncc3)cs2)c1 | > 64 µg/mL | 
28 | Cn1nc(C(=O)O)cc1-c1csc(Nc2cc(Cl)cc(Cl)c2)n1 | > 64 µg/mL | 
29 | COc1ccc(-c2cc(-c3csc(Nc4cc(Cl)cc(Cl)c4)n3)on2)cc1 | > 64 µg/mL | 
30 | O=C(Nc1ccccc1)c1cc(-c2csc(Nc3cc(Cl)cc(Cl)c3)n2)on1 |  | selectivity ratio [9]: > 500
31 | Cc1ccc(Nc2nc(-c3cc(C(=O)Nc4ccccn4)no3)cs2)cc1 | 0.16 to 0.32 µM | MIC90 (Escherichia coli): 100 µg/mL (≈ 265 µM); MIC90 (Enterococcus faecium): 100 µg/mL (≈ 265 µM); MIC90 (Pseudomonas aeruginosa): 100 µg/mL (≈ 265 µM); MIC90 [4]: 1 µg/mL (≈ 2.65 µM); half-life at 1 µM [2]: 16.1 min; IC50 [5]: 140 µM; MIC90 (Candida albicans): 100 µg/mL (≈ 265 µM); Activity index [6]: 0.17; MIC90 (Staphylococcus aureus): 100 µg/mL (≈ 265 µM); CLint scaled at 1 µM [3]: 38.8 mL/min/kg; MIC90 [7]: 1 µg/mL; MIC90 [8]: 2 µg/mL
32 | CNC(=O)c1cc(-c2csc(Nc3ccc(C)cc3)n2)on1 | > 64 µg/mL | 
33 | Cc1sc(N)nc1-c1csc(Nc2cc(Cl)cc(Cl)c2)n1 | 8 to 16 µg/mL | 
34 | Cc1ccc(Nc2nc(-c3nc(N)sc3C)cs2)cc1 | 16 to 32 µg/mL | 
35 | Cc1ccc(Nc2nc(-c3cc(CO)no3)cs2)cc1 | 16 to 32 µg/mL | 
